Hits are enriched below; roughly 2.9% of the tested compounds scored in any of these assays.
TRPC6 inhibitor: mouse TRPC6 channel inhibition; HEK293-TRPC6, membrane potential dye, ACh-evoked depolarization; stronger effect = lower value; B-score at 10 µM; 1.1% of 310,000 active; AID 2553;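 active = B-score under library mean minus 3 SD, initial fluorescence not abnormally high, positive integrated signal ratio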;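 note: B-score derived from integrated fluorescence ratio over the kinetic read; more negative B-score means stronger inhibition of depolarization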
TRPC6 activator: activators of mouse TRPC6 channel; Q61143; HEK293-TRPC6 membrane potential dye fluorescence; stronger effect = higher value; B-score at 10 µM; 0.13% of 310,000 active;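 active = B-score of the integrated fluorescence ratio above library mean plus 3 SD, and starting fluorescence ratio within library mean plus 5 SD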;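 note: higher score means more depolarization so channel activation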
TRPC4 inh: blocks the mouse TRPC4 cation channel; Q9QUQ5; HEK293 TRPC4beta/mu-opioid, DAMGO-evoked Fluo4 calcium flux; stronger effect = lower value; B-score at 10 µM; 0.39% of 300,000 active;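 active = B-score over 3 SD under the library average, no early fluorescence shift, positive overall ratio signal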
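Assay system: Stable TRPC4beta/mu-opioid receptor HEK293 cells | Reagent: DAMGO in two steps, submaximal then maximal | Compound dosing: Single concentration per test compound | Signal: Fluo4 Ca2+ flux fluorescence | Evaluation: Per-well B score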
TRPC4 PAM: TRPC4 (mouse) allosteric potentiation; Q9QUQ5; HEK293 TRPC4beta/mu-opioid, DAMGO EC20, Fluo-4 Ca2+ flux; stronger effect = higher value; B-score at 10 µM; 0.42% of 310,000 active; AID 2227;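 active = B-score of calcium response area above 5 SD of library B-scores, with initial fluorescence ratio within 5 SD of library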
Kir21 block: blocks the mouse Kir2.1 inward-rectifier potassium channel; B-score at 10 µM; HEK293-Kir2.1, FluxOR thallium flux fluorescence; stronger effect = lower value; 0.85% of 310,000 active; AID 1672;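 active = fluorescence ratio B-score at or below minus 3 SD of library scores, with starting-brightness B-score within 2 SD, cut at about -4.2 in these data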;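 note: channel flux triggered by added potassium and thallium sulfate stimulus; B-score of peak minus minimum fluorescence over baseline after thallium stimulus; more negative B-score means stronger Kir2.1 block with less thallium influx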
Target sequence (P35561 whole entry, looked up): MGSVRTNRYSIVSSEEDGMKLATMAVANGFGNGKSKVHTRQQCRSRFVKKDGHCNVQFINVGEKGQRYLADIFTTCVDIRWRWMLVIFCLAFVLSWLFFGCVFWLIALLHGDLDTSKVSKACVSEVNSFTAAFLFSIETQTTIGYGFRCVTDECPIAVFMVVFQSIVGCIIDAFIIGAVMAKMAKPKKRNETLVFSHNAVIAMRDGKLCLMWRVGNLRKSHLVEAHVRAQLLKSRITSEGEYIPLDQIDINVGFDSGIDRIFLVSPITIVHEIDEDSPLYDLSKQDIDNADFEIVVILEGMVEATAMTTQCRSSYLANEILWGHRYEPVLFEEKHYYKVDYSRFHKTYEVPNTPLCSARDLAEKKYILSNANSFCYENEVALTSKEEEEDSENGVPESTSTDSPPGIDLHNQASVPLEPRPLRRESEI
TRPC4 agonist: TRPC4 (mouse) channel activation. 0.49% of 310,000 active. AID 2237. Q9QUQ5. B-score at 10 µM. HEK293 TRPC4beta/mu-opioid, Fluo4 calcium fluorescence; stronger effect = higher value;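 active = B-score above 5 SD of library B-scores, and initial fluorescence ratio not above library mean plus 5 SD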;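 note: positive B-score marks a calcium rise read as TRPC4 activation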
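Assay system: HEK293 stable line with TRPC4beta plus mu-opioid receptor. Times: dye 45 min RT, read 110 s. Measured by: kinetic Fluo4 calcium fluorescence. Measure: B score of integrated ratio. Controls: assay buffer as low control, maximal DAMGO as high control.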
Each line names hits and unclear results; the compound was inactive in the other large screens.

CC(C)Cn1c(N2CCN(CC(=O)Nc3ccc(Cl)cc3)CC2)nc2ccccc21	none
CCCN(CCC)CCNC(=O)CCC(=O)Nc1ccc2nc(N3CCN(C)CC3)cc(C)c2c1	TRPC4 agonist 87
COc1ccc(CCNCc2ccc(OCc3ccccc3)cc2)cc1	Kir21 block -5.4
OC1(c2cccs2)CN(c2ccc(Cl)cc2)C2=[N+]1CCCC2 (stereo not drawn)	TRPC4 inh -6
CCOC(=O)C1(Cc2ccccc2)CCN(Cc2ccc(C)s2)CC1	TRPC4 inh -8
Clc1cccc2c3c([nH]c12)CCNC3	TRPC4 PAM 16
O=C(NC1CCCCC1)N1CCN(C(c2ccccc2)c2ccccc2)CC1	TRPC4 inh -6
CN(C)CCCN(C(=O)c1ccc2c(c1)CCCC2)c1nc2cc3c(cc2s1)OCO3	none
COc1ccc([N+](=O)[O-])cc1NCc1cccnc1	none
CCN(CC)CCN(C(=O)c1ccccc1OC)c1nc2ccc(F)cc2s1	TRPC4 inh -6
CNC(=O)n1cc(C)c(-c2cccs2)n1	none
CCCN(CCC)CCNC(=O)C1CCN(Cc2nc(-c3ccc(Cl)cc3)oc2C)CC1	TRPC6 inhibitor -7.2
Cc1ccc(-c2nc3cnccn3c2Nc2ccc3c(c2)OCO3)cc1	TRPC6 inhibitor -5.7
COCC1CCN(C(=O)CC2C(=O)NCCN2Cc2cccc(Oc3ccccc3)c2)CC1 (stereo not drawn)	none
Cc1c(C=O)c2cc(OCc3ccccc3)ccc2n1C	none
COc1ccc(S(=O)(=O)NNC(=O)Nc2ccc(F)cc2F)c(OC)c1	none
CC(C)c1cc(-c2cc(C(=O)NCc3ccccc3)on2)nc(NCC2CC2)n1	TRPC4 PAM 10
CCn1c(N2CCN(C(=O)NC3CCCCC3)CC2)nc2ccccc21	TRPC4 agonist 46
CC(=O)N1N=C(c2c(-c3ccccc3)c3cc(C)ccc3[nH]c2=O)CC1c1ccco1 (stereo not drawn)	TRPC4 PAM 24
O=[N+]([O-])c1ccc(S(=O)(=O)NCCCc2ccccc2)cc1	TRPC4 PAM 57
COc1ccc(CNC(=O)CSCc2cnn(-c3ccccc3)c2-n2cccc2)cc1	Kir21 block -4.9
COc1ccc(CCN=C(N)Nc2nc(C)cc(C)n2)cc1	TRPC4 inh -6
Clc1ccc(NNc2ccnc3cc(Cl)ccc23)cc1	none
OCCNCc1cc(Br)ccc1OCc1ccccc1	none
CCOC(=O)C1(CCOC)CCN(Cc2ccccc2-c2ccco2)CC1	TRPC4 agonist 123
CSCC[C@H](NC(=O)c1ccco1)c1nnc2ccccn12	none
COc1cc(C)nc(NCc2ccccc2)n1	none
CN1CCN(Cc2cc(=O)oc3cc4c(cc23)CCC4)CC1	none
CC(=O)Nc1ccccc1NC(=O)C/C(C)=N/NC(=O)C(=O)N1CCCCC1	none
CN(C)CCCN(Cc1cc2cc3c(cc2[nH]c1=O)OCO3)C(=S)NCc1ccco1	TRPC4 inh -6
CC(SC1=NCCN1S(=O)(=O)c1ccccc1)c1ccccc1 (stereo not drawn)	none
COc1cccc(NC(=S)N2CCCN(Cc3ccc(F)cc3)C2)c1	TRPC4 agonist 45
COc1ccc(CCNc2nc(-c3ccc(O)cc3)cs2)cc1OC	Kir21 block -4.6
COc1ccccc1CCNC(=O)COc1cccc2c1OC(C)(C)C2	Kir21 block -6.4
COc1ccc(CCNCC(O)COc2c(C)cccc2C)cc1OC (stereo not drawn)	none
COc1cccc(CNc2ncn[nH]2)c1OCc1ccc(F)cc1	none
CCCC(CCC(=O)NC1CCCCC1)C(=O)O (stereo not drawn)	none
COc1ccc(-c2[nH]ncc2CNC(C)c2ccccc2Cl)cc1F (stereo not drawn)	Kir21 block -7.3
CCOC(=O)c1ccc(NC(=S)N2CCSC2c2ccc(Br)cc2)cc1 (stereo not drawn)	TRPC4 PAM 43
Cc1cc(C)n(C(=O)c2c([N+](=O)[O-])c(C)nn2C)n1	none
CCOc1ccc2[nH]c3c(N4CCN(c5ccccn5)CC4)ncnc3c2c1	TRPC4 inh -6
O=C(CNC(=O)c1ccc(Br)o1)NCc1ccc(Cl)cc1	none
C=CCc1cc(Cl)ccc1OCCn1ccnc1	TRPC4 PAM 14, TRPC4 agonist 116
Cc1cc(-c2nn(-c3ccccc3F)cc2CNCCc2cnc[nH]2)c(C)s1	TRPC4 agonist 125
CCn1c(CNc2ccc(Cl)cc2)nnc1SCc1ccc(Cl)cc1	Kir21 block -5
O=c1oc2ccccc2c(O)c1/C=C1\C=Nc2ccccc21	TRPC4 agonist 85
CCOc1ccc(S(=O)(=O)N2CCN(C(=O)C3CCC3)CC2)cc1	none
CCc1ccc(CN(C)CC(O)COc2cccc3ccccc23)cc1 (stereo not drawn)	Kir21 block -16.3
CCOc1cc(CNCc2ccncc2)cc(Br)c1OCc1ccc(F)cc1	Kir21 block -13
COc1ccc(-c2nn(-c3ccccc3C)cc2CNCc2cccnc2)cc1F	TRPC4 agonist 178
Cc1ccc(NS(=O)(=O)c2ccccc2Cl)c2c1CC(C)(C)O2	Kir21 block -4.4
CC(=O)Nc1cccc(NC(=O)c2ccc(C(=O)Nc3cccc(NC(C)=O)c3)nc2)c1	TRPC4 agonist 73
CSc1cc(-c2ccncc2)nc(-c2ccc(Cl)cc2)c1	none
COc1ccc2oc(=O)cc(CN(C)Cc3ccccc3)c2c1	none
Cc1ccc(C(C)C)c(OCC(O)CN(C)Cc2ccccc2)c1 (stereo not drawn)	Kir21 block -9.73
Cc1ccc(C(C)C)c(OCCCN(C)Cc2ccccc2)c1	Kir21 block -11.1
Cc1cccc2sc(N(CCCN(C)C)C(=O)c3cc4ccccc4oc3=O)nc12	none
CN(CC(=O)Nc1ccccc1Br)CC(=O)Nc1ccccc1C(F)(F)F	none
Cc1cc(C)c(NC2=NCC(=O)N2C2CCCCC2)c(C)c1	none
Cn1c(=O)c2c(nc(CN3CCc4ccccc4C3)n2Cc2ccccc2F)n(C)c1=O	TRPC4 agonist 169
COc1cccc(OCc2cc(C(=O)N(C)CCOc3ccc(C)cc3)no2)c1	none
CC(CCc1ccccc1)NC(=O)CNc1cccc([N+](=O)[O-])c1 (stereo not drawn)	Kir21 block -4.7
CN(C)C(CNC(=O)Cc1cccc(C(F)(F)F)c1)c1ccco1 (stereo not drawn)	TRPC4 agonist 90
Cc1cccc(-n2ccc(=O)c(C(=O)Nc3ccc(S(=O)(=O)Nc4onc(C)c4C)cc3)n2)c1	none
CCOCCCN(C(=O)CNC(=O)c1ccco1)C(C(=O)NC1CCCC1)c1cccc(OC)c1 (stereo not drawn)	none
